# Measured values as given in ChEMBL document CHEMBL1154114, “7-((4-Substituted)piperazin-1-yl) derivatives of ciprofloxacin: synthesis and in vitro biological evaluation as potential antitumor agents” (Bioorg Med Chem, 2009).
# What was measured:
# PC-3 = test: Antitumor activity against human PC3 cells after 5 days by MTT assay; type: functional, cell-based; conditions: PC-3, 120 h
# Outline: (§1)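 Five human cancer lines (prostate PC-3, glioblastoma U373-MG, colorectal LoVo, NSCLC A549, breast MCF-7) plated at 10⁴ to 3×10⁴ cells/mL depending on cell type, allowed 24 h to attach, then cultured 120 h with or without drug at nine concentrations. MTT reduction to formazan read at 570 nm (reference 630 nm).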
# A549 = test: Antitumor activity against human A549 cells after 5 days by MTT assay; type: functional, cell-based; conditions: A549, 120 h; outline: as §1
# [1] = Antitumor activity against human U373MG cells after 5 days by MTT assay; type: functional, cell-based, U-373MG ATCC; conditions: U373 MG, 120 h; outline: as §1
# MCF7 = test: Antitumor activity against human MCF7 cells after 5 days by MTT assay; type: functional, cell-based; conditions: MCF7, 120 h; outline: as §1
# LoVo = test: Antitumor activity against human LoVo cells after 5 days by MTT assay; type: functional, cell-based; conditions: 120 h; outline: as §1
# HeLa = test: Inhibition of human HeLa cell proliferation; type: functional, cell-based
# [2] = Stability in phosphate buffer of pH 7.4 after 6 days; type: physicochemical; conditions: read-out: Stability
# Outline: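 Compound dissolved at 1 mM in DMSO, diluted with phosphate buffer pH 7.4 to 1 mL, incubated sealed at 37 °C for 6 days. A t0 aliquot was held at 4 °C. HPLC with 280 nm detection and duplicate injections, with expected degradation products as references. Stability is taken as compound peak area over (compound + degradation product) peak area.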
# [3] = Toxicity in ip dosed B6D2F1 mouse assessed as maximum tolerated dose after 28 days; type: organism-based; conditions: in vivo
# Outline: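 Healthy mice, three per group, each given a single ip dose and observed for up to 28 days. The MTD index is the highest single dose given without causing any deaths in the group.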
# [4] = Inhibition of mouse NIH/3T3 cell proliferation by MTT assay; type: cell-based; conditions: NIH3T3
IC50 (PC-3) [µM],IC50 (A549) [µM],IC50 (MCF7) [µM],IC50 (LoVo) [µM],IC50 (HeLa) [µM],Compound,IC50 [1] [µM],remaining at 144 h [2] [%],MTD at 672 h [3] [mg/kg],IC50 [4] [µM]
7,6,26,30,,CCCCCCCCC(=O)N1CCN(c2cc3c(cc2F)c(=O)c(C(=O)O)cn3C2CC2)CC1,24,,,
3,15,621,39,,CCCCCCCCCCCC(=O)OCC(=O)N1CCN(c2cc3c(cc2F)c(=O)c(C(=O)O)cn3C2CC2)CC1,49,> 98,,
715,456,1000,613,,CCCC(=O)OCC(=O)N1CCN(c2cc3c(cc2F)c(=O)c(C(=O)O)cn3C2CC2)CC1,586,100,,
23,16,818,29,,CCCCCCCC(=O)OCC(=O)N1CCN(c2cc3c(cc2F)c(=O)c(C(=O)O)cn3C2CC2)CC1,53,> 97,,
30,112,56,75,,CCCCCCCCCCCCCCCC(=O)OCC(=O)N1CCN(c2cc3c(cc2F)c(=O)c(C(=O)O)cn3C2CC2)CC1,119,,,
745,742,828,766,,CCCCCCCCCCCCCC(=O)OCC(=O)N1CCN(c2cc3c(cc2F)c(=O)c(C(=O)O)cn3C2CC2)CC1,748,,,
24,44,20,32,,CCCCCCCCCCOC(=O)N1CCN(c2cc3c(cc2F)c(=O)c(C(=O)O)cn3C2CC2)CC1,401,,,
14,20,72,27,,CCCCCC(=O)OCC(=O)N1CCN(c2cc3c(cc2F)c(=O)c(C(=O)O)cn3C2CC2)CC1,28,> 99,,
257,216,255,267,,CCCCCCCCC(=O)OCC(=O)N1CCN(c2cc3c(cc2F)c(=O)c(C(=O)O)cn3C2CC2)CC1,272,,,
30,38,35,30,,CCCCCCCCCOC(=O)N1CCN(c2cc3c(cc2F)c(=O)c(C(=O)O)cn3C2CC2)CC1,283,,,
416,273,353,317,,CCCCCCCCCC(=O)OCC(=O)N1CCN(c2cc3c(cc2F)c(=O)c(C(=O)O)cn3C2CC2)CC1,291,,,
,> 1000,816,828,,CCCCCCCCCCC(=O)OCC(=O)N1CCN(c2cc3c(cc2F)c(=O)c(C(=O)O)cn3C2CC2)CC1,> 1000,,,
4,7,108,45,,CCCCCCCCCCCC(=O)N1CCN(c2cc3c(cc2F)c(=O)c(C(=O)O)cn3C2CC2)CC1,18,,,
94,56,96,101,,CCCCCCCCCCCCCC(=O)N1CCN(c2cc3c(cc2F)c(=O)c(C(=O)O)cn3C2CC2)CC1,205,,,

# The next lines start with the compound.
Compound,IC50 (PC-3) [µM],IC50 (A549) [µM],IC50 (MCF7) [µM],IC50 (LoVo) [µM],IC50 (HeLa) [µM],IC50 [1] [µM],remaining at 144 h [2] [%],MTD at 672 h [3] [mg/kg],IC50 [4] [µM]
COc1c(N2CCNC(C)C2)c(F)cc2c(=O)c(C(=O)O)cn(C3CC3)c12 (stereo not given) [GATIFLOXACIN],,,,,400,,,,
CCCCCCC(=O)N1CCN(c2cc3c(cc2F)c(=O)c(C(=O)O)cn3C2CC2)CC1,779,808,754,793,,729,100,> 80,
CC(=O)OCC(=O)N1CCN(c2cc3c(cc2F)c(=O)c(C(=O)O)cn3C2CC2)CC1,176,373,279,268,,99,,,
CC(=O)N1CCN(c2cc3c(cc2F)c(=O)c(C(=O)O)cn3C2CC2)CC1,680,584,803,323,,535,,,
CCCCCCCCCCCCOC(=O)N1CCN(c2cc3c(cc2F)c(=O)c(C(=O)O)cn3C2CC2)CC1,217,273,200,347,,94,,,
NC1CCN(c2nc3c(cc2F)c(=O)c(C(=O)O)cn3-c2ccc(F)cc2F)C1 (stereo not given) [TOSUFLOXACIN],,,,,32,,,,
CCCCOC(=O)N1CCN(c2cc3c(cc2F)c(=O)c(C(=O)O)cn3C2CC2)CC1,9,42,14,52,,31,100,> 80,
CCCCC(=O)N1CCN(c2cc3c(cc2F)c(=O)c(C(=O)O)cn3C2CC2)CC1,73,64,316,87,,86,,,
CCC(=O)N1CCN(c2cc3c(cc2F)c(=O)c(C(=O)O)cn3C2CC2)CC1,352,402,727,306,,279,,,
C[C@@H]1CN(c2c(F)c(N)c3c(=O)c(C(=O)O)cn(C4CC4)c3c2F)C[C@H](C)N1 [SPARFLOXACIN],,,,,265,,,,122
CC(C)(C)C(=O)N1CCN(c2cc3c(cc2F)c(=O)c(C(=O)O)cn3C2CC2)CC1,246,509,85,93,,67,,,
O=C(O)c1cn(C2CC2)c2cc(N3CCN(C(=O)Cc4ccccc4)CC3)c(F)cc2c1=O,243,29,32,41,,34,,,
CCn1cc(C(=O)O)c(=O)c2cc(F)c(N3CCNC(C)C3)c(F)c21 (stereo not given) [LOMEFLOXACIN],,,,,410,,,,483
CCOC(=O)N1CCN(c2cc3c(cc2F)c(=O)c(C(=O)O)cn3C2CC2)CC1,385,> 1000,455,272,,228,100,> 80,
CCCCCCCCOC(=O)N1CCN(c2cc3c(cc2F)c(=O)c(C(=O)O)cn3C2CC2)CC1,24,21,23,43,,79,100,> 80,
CCCCCCCCCC(=O)N1CCN(c2cc3c(cc2F)c(=O)c(C(=O)O)cn3C2CC2)CC1,4,3,20,7,,5,100,> 80,
O=C(O)c1cn(C2CC2)c2cc(N3CCN(C(=O)CO)CC3)c(F)cc2c1=O,433,456,985,408,,294,,,
CCCC(=O)N1CCN(c2cc3c(cc2F)c(=O)c(C(=O)O)cn3C2CC2)CC1,85,697,172,148,,104,,,
CCCCCCCCCCCCCCCC(=O)N1CCN(c2cc3c(cc2F)c(=O)c(C(=O)O)cn3C2CC2)CC1,,,,,,,100,,
